Test results reported in ChEMBL document CHEMBL1140193, “Synthesis and anti-inflammatory evaluation of methylene bridged benzofuranyl imidazo[2,1-b][1,3,4]thiadiazoles” (Eur J Med Chem, 2008).

Assays:
Rattus norvegicus [1] = assay: Antiinflammatory activity in Wistar albino rat assessed as inhibition of carrageenan-induced paw oedema at 100 mg/kg, po measured 2 hrs after carrageenan challenge; assay type: functional
Summary of the method: (§1)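 Albino rats, 6 per group, dosed orally at 100 mg kg^-1; ibuprofen 100 mg kg^-1 as standard. One hour after dosing, 0.1 ml of 1% carrageenan with 2% gum acacia in normal saline injected subplantar into the right hind paw. Paw volume measured by plethysmometer; % inhibition versus control calculated. One-way ANOVA with Dunnett's t test.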

Rattus norvegicus [2] = assay: Antiinflammatory activity in Wistar albino rat assessed as inhibition of carrageenan-induced paw oedema at 100 mg/kg, po measured 3 hrs after carrageenan challenge; assay type: functional; summary of the method: as §1
Rattus norvegicus [3] = assay: Toxicity in Wistar albino rat assessed as induction of convulsions and tremors up to 3 g/kg, po after 8 hrs; assay type: organism-based; settings: in vivo, 3000 mg/kg
Summary of the method: (§2)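 Acute toxicity: albino rats of either sex in groups of six, oral doses from 100 up to 3000 mg kg^-1. Rats observed continuously for 8 h for changes in motor activity, ataxia, tremors, convulsions, sedation and lacrimation. Ulceration and haemorrhagic spots also inspected.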

Rattus norvegicus [4] = assay: Analgesic activity in Wistar albino rat […] assessed as reaction time for tail withdrawal at 100 mg/kg, po after 300 mins by tail flick method; assay type: functional
Summary of the method: (§3)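 Rat tail-flick test: latency for the rat to withdraw its tail from hot water at 55 ± 0.5 °C. Drugs given orally. Reaction time in seconds read at 60, 90, 120 and 300 min after dosing. Treated animals compared with control and with a nimesulide standard. Wistar albino rats, 150-200 g, either sex; food withdrawn 12 h before and during testing.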

Rattus norvegicus [5] = assay: Antiinflammatory activity in Wistar albino rat assessed as inhibition of carrageenan-induced paw oedema at 100 mg/kg, po measured 4 hrs after carrageenan challenge; assay type: functional; summary of the method: as §1
Rattus norvegicus [6] = assay: Toxicity in Wistar albino rat assessed as induction of gastric ulceration up to 3 g/kg, po after 8 hrs; assay type: organism-based, Stomach; settings: in vivo, 3000 mg/kg; summary of the method: as §2
Rattus norvegicus [7] = assay: Analgesic activity in Wistar albino rat […] assessed as increase in reaction time for tail withdrawal at 100 mg/kg, po after 300 mins by tail flick method; assay type: functional; summary of the method: as §3
Rattus norvegicus [8] = assay: Analgesic activity in Wistar albino rat […] assessed as increase in reaction time for tail withdrawal at 100 mg/kg, po after 180 mins by tail flick method; assay type: functional
Rattus norvegicus [9] = assay: Antiinflammatory activity in Wistar albino rat assessed as inhibition of carrageenan-induced paw oedema at 100 mg/kg, po measured 0.5 hrs after carrageenan challenge; assay type: functional; summary of the method: as §1
Rattus norvegicus [10] = assay: Toxicity in Wistar albino rat assessed as induction of sedation up to 3 g/kg, po after 8 hrs; assay type: organism-based; settings: in vivo, 3000 mg/kg; summary of the method: as §2
Rattus norvegicus [11] = assay: Antiinflammatory activity in Wistar albino rat assessed as inhibition of carrageenan-induced paw oedema at 100 mg/kg, po measured 1 hr after carrageenan challenge; assay type: functional; summary of the method: as §1
Rattus norvegicus [12] = assay: Toxicity in Wistar albino rat assessed as mortality up to 3 g/kg, po after 24 hrs; assay type: organism-based; settings: in vivo, 3000 mg/kg
Summary of the method: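 Albino rats of either sex, six per group, dosed orally from 100 up to 3000 mg kg^-1 body weight. Animals were watched continuously for 8 h for signs of acute toxicity such as altered motor activity, ataxia, tremors, convulsions, sedation and lacrimation, and were checked for mortality over a 24 h period. Food was withheld for 12 h before dosing.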

Rattus norvegicus [13] = assay: Analgesic activity in Wistar albino rat […] assessed as reaction time for tail withdrawal at 100 mg/kg, po after 60 mins by tail flick method; assay type: functional; summary of the method: as §3
Rattus norvegicus [14] = assay: Analgesic activity in Wistar albino rat […] assessed as reaction time for tail withdrawal at 100 mg/kg, po after 120 mins by tail flick method; assay type: functional; summary of the method: as §3
Rattus norvegicus [15] = assay: Analgesic activity in Wistar albino rat […] assessed as reaction time for tail withdrawal at 100 mg/kg, po after 180 mins by tail flick method; assay type: functional
Rattus norvegicus [16] = assay: Toxicity in Wistar albino rat assessed as induction of haemorrhagic spots up to 3 g/kg, po after 8 hrs; assay type: organism-based; settings: in vivo, 3000 mg/kg; summary of the method: as §2
Rattus norvegicus [17] = assay: Toxicity in Wistar albino rat assessed as effect on motor activity up to 3 g/kg, po after 8 hrs; assay type: organism-based; settings: in vivo, 3000 mg/kg; summary of the method: as §2
Rattus norvegicus [18] = assay: Analgesic activity in Wistar albino rat […] assessed as reaction time for tail withdrawal at 100 mg/kg, po after 30 mins by tail flick method; assay type: functional
Rattus norvegicus [19] = assay: Antiinflammatory activity in Wistar albino rat assessed as inhibition of carrageenan-induced paw oedema at 100 mg/kg, po measured 5 hrs after carrageenan challenge; assay type: functional; summary of the method: as §1

Compound: Cc1ccc2c(Cc3nn4c(C#N)c(-c5ccc(Cl)cc5)nc4s3)coc2c1
- inhibition in vivo at 100 mg/kg (Rattus norvegicus [1]): 28%
- inhibition in vivo at 100 mg/kg (Rattus norvegicus [2]): 43.4%
- Activity (Rattus norvegicus [3]): Non-toxic
- Activity (Rattus norvegicus [4]): 7.167 s
- inhibition in vivo at 100 mg/kg (Rattus norvegicus [5]): 51.2%
- Activity (Rattus norvegicus [6]): Non-toxic
- Activity (Rattus norvegicus [7]): 167.12%
- Activity (Rattus norvegicus [8]): 207.49%
- inhibition in vivo at 100 mg/kg (Rattus norvegicus [9]): 4.77%
- Activity (Rattus norvegicus [10]): Non-toxic
- inhibition in vivo at 100 mg/kg (Rattus norvegicus [11]): 13.4%
- Activity (Rattus norvegicus [12]): Non-toxic
- Activity (Rattus norvegicus [13]): 4.067 s
- Activity (Rattus norvegicus [14]): 6.617 s
- Activity (Rattus norvegicus [15]): 8.25 s
- Activity (Rattus norvegicus [16]): Non-toxic
- Activity (Rattus norvegicus [17]): Non-toxic
- Activity (Rattus norvegicus [18]): 3.7 s
- inhibition in vivo at 100 mg/kg (Rattus norvegicus [19]): 53.5%

Compound: Cc1ccc2c(Cc3nn4c(/C=N/O)c(-c5ccc(Cl)cc5)nc4s3)coc2c1
- inhibition in vivo at 100 mg/kg (Rattus norvegicus [1]): 11.2%
- inhibition in vivo at 100 mg/kg (Rattus norvegicus [2]): 10%
- Activity (Rattus norvegicus [3]): Non-toxic
- Activity (Rattus norvegicus [4]): 2.6 s
- inhibition in vivo at 100 mg/kg (Rattus norvegicus [5]): 11.1%
- Activity (Rattus norvegicus [6]): Non-toxic
- Activity (Rattus norvegicus [7]): -3.09%
- Activity (Rattus norvegicus [8]): 1.26%
- inhibition in vivo at 100 mg/kg (Rattus norvegicus [9]): 6%
- Activity (Rattus norvegicus [10]): Non-toxic
- inhibition in vivo at 100 mg/kg (Rattus norvegicus [11]): 5.19%
- Activity (Rattus norvegicus [12]): Non-toxic
- Activity (Rattus norvegicus [13]): 2.667 s
- Activity (Rattus norvegicus [14]): 2.633 s
- Activity (Rattus norvegicus [15]): 2.717 s
- Activity (Rattus norvegicus [16]): Non-toxic
- Activity (Rattus norvegicus [17]): Non-toxic
- Activity (Rattus norvegicus [18]): 2.483 s
- inhibition in vivo at 100 mg/kg (Rattus norvegicus [19]): 31%
